In the M2OR odorant receptor database:

Experiments:
Settings in all cases: stereoisomer not certain
UniProt Q8VGZ2 = biological target: T1, UniProt Q8VGZ2
T1 sequence (whole entry): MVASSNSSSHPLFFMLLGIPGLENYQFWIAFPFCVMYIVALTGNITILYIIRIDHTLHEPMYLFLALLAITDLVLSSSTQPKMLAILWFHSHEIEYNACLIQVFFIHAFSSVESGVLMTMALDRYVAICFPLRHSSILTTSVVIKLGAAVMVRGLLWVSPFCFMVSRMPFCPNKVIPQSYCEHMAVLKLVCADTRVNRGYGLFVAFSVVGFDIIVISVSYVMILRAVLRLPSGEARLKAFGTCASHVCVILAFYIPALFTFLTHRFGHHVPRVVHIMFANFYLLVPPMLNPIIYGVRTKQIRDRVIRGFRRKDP
Summary of the method: (§1)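 Assay methods differ from source to source, frequently being transient luciferase assays in mammalian cell lines. For each receptor–molecule pair, the label responsive (active) applies when the original authors judged the measured signal statistically different from baseline, and non-responsive (inactive) applies otherwise.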

UniProt Q8VGZ7 = biological target: T2, UniProt Q8VGZ7
T2 sequence (whole entry): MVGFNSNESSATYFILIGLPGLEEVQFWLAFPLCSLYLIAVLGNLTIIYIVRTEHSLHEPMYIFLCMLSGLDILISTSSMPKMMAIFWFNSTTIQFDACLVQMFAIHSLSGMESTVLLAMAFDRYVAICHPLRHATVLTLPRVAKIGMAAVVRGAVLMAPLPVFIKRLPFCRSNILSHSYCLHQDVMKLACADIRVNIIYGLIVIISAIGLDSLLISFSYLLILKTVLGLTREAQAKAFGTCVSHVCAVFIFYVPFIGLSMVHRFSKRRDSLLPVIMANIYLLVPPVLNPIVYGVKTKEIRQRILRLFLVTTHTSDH
Summary of the method: as §1

UniProt Q8VH16 = biological target: T3, UniProt Q8VH16
T3 sequence (whole entry): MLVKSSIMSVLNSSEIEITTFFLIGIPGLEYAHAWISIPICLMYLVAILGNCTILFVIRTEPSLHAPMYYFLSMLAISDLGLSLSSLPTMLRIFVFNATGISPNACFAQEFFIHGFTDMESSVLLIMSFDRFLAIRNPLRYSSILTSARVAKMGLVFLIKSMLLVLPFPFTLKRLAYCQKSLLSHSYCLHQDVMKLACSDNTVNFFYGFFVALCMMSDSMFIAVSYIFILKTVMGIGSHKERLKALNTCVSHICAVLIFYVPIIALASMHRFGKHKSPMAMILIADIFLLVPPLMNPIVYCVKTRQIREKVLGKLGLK
Summary of the method: as §1

UniProt Q8VH20 = biological target: T4, UniProt Q8VH20
T4 sequence (whole entry): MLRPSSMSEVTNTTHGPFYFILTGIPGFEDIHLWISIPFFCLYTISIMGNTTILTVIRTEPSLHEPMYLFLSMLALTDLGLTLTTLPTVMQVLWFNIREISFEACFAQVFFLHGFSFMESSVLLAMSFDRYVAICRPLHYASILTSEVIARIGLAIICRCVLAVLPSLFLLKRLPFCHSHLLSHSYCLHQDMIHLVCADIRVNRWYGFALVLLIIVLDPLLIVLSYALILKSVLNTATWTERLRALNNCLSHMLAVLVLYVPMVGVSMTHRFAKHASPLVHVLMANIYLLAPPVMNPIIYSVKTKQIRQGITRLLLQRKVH
Summary of the method: as §1

UniProt Q8VH21 = biological target: T5, UniProt Q8VH21
T5 sequence (whole entry): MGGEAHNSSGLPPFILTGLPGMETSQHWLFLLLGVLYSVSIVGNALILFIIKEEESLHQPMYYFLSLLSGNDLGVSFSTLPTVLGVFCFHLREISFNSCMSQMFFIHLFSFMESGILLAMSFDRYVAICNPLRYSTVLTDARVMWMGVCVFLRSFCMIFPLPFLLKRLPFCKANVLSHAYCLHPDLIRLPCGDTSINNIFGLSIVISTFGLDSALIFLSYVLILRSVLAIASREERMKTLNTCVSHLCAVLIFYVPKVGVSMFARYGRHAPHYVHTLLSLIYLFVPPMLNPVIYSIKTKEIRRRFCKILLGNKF
Summary of the method: as §1

UniProt Q924H8 = biological target: T6, UniProt Q924H8
T6 sequence (whole entry): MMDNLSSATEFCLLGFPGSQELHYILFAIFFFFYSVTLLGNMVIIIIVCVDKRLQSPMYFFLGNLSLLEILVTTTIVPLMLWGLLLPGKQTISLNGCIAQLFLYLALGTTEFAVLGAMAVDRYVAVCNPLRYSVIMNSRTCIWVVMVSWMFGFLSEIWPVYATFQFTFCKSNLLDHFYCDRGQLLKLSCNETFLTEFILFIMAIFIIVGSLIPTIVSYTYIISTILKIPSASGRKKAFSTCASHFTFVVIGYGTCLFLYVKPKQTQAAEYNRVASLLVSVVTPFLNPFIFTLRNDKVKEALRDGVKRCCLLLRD
Summary of the method: as §1

SMILES	odorant receptor agonist call (UniProt Q8VGZ2)	odorant receptor agonist call (UniProt Q8VGZ7)	odorant receptor agonist call (UniProt Q8VH16)	odorant receptor agonist call (UniProt Q8VH20)	odorant receptor agonist call (UniProt Q8VH21)	odorant receptor agonist call (UniProt Q924H8)
CSSSC	inactive	inactive	inactive	active	inactive	inactive
CCN(CC)CC	inactive	inactive	inactive	inactive	inactive	inactive
CCCCCCC=CC=O	inactive	inactive	inactive	inactive	inactive	inactive
CCCCCCCCCC=CC=O	inactive	inactive	inactive	inactive	inactive	inactive
CCOC(=O)C(C)CC (stereo not given)	inactive	inactive	inactive	inactive	inactive	inactive
CCc1ncc(C)nc1CC	inactive	inactive	inactive	inactive	inactive	inactive
C=CC(=C)CCC=C(C)C	inactive	inactive	inactive	inactive	inactive	inactive
CCCC(C)C(=O)OCC (stereo not given)	inactive	inactive	inactive	inactive	inactive	inactive
C=CC(=O)CCCCC	inactive	inactive	inactive	inactive	inactive	inactive
OCCc1ccccc1	inactive	inactive	inactive	inactive	inactive	inactive
